This is an account of results in ChEMBL document CHEMBL1126686 (J Med Chem, 1993).

Structures are written as SMILES.

Assay [1] concerns the target T1, Phosphodiesterase 4 (Homo sapiens, UniProt P27815+Q08499+Q07343+Q08493). Nature of the assay: In vitro inhibition of PDE-IV isolated from guinea pig ventricle at 10 uM. Particulars: Cavia porcellus, target entry is the homologue from another species. The format is protein assay.
Assay [2] has as its target T2, Phosphodiesterase 3 (Homo sapiens, UniProt Q14432+Q13370). Nature of the assay: Percentage inhibition against PDE-III (phosphodiesterase III) in guinea pig ventricle at 10 uM. The format is protein assay. The note with it: Cavia porcellus, target entry is the homologue from another species.
The target in assay [3] is T2, Phosphodiesterase 3. Nature of the assay: Effective dose against PDE-III for increase in contractility following administration to anaesthetised dogs. The note with it: Canis lupus familiaris; target entry is the homologue from another species.
Assay [4] addresses T2, Phosphodiesterase 3. Nature of the assay: Relative positive inotropic activity (ED50) and PDE 3 inhibition (IC50). The format is protein assay. Particulars: Cavia porcellus.
Assay [5] deals with T2, Phosphodiesterase 3. Nature of the assay: Inhibition of PDE 3 (phosphodiesterase III) from guinea pig ventricle. Particulars: target entry is the homologue from another species. The format is protein assay, Cavia porcellus. An outline of the steps: (§1)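 PDE III and PDE IV were each prepared from guinea pig ventricle by anion-exchange chromatography. Activity was measured by the boronate column method with 1 μM cAMP as substrate.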

The target in assay [6] is T1, Phosphodiesterase 4. Nature of the assay: In vitro inhibition of PDE-IV isolated from guinea pig ventricle at 100 uM. Format: protein assay. The note with it: Cavia porcellus, target entry is the homologue from another species.
The target of assay [7] is T2, Phosphodiesterase 3. Nature of the assay: Percent inhibition of PDE 3 (phosphodiesterase III) from guinea pig ventricle at 10 uM (or 100 uM). The format is protein assay. The note with it: Cavia porcellus, target entry is the homologue from another species.
In assay [8] the target is T1, Phosphodiesterase 4. Nature of the assay: In vitro inhibition of PDE-IV isolated from guinea pig ventricle. Format: protein assay, Cavia porcellus. The note with it: target entry is the homologue from another species. An outline of the steps: as §1
For assay [9], the target named is cGMP-specific 3',5'-cyclic phosphodiesterase (Homo sapiens) (UniProt O76074). Nature of the assay: In vitro inhibition of PDE-V isolated from porcine pulmonary artery at 10 uM. Particulars: Sus scrofa, target entry is the homologue from another species.
The test system of assay [10] is cGMP-specific 3',5'-cyclic phosphodiesterase (Sus scrofa). Nature of the assay: In vitro inhibition of PDE-V isolated from porcine pulmonary artery at 100 uM.
The target of assay [11] is T1, Phosphodiesterase 4. Nature of the assay: In vitro inhibition of PDE-IV isolated from guinea pig ventricle; Not determined. Particulars: Cavia porcellus; target entry is the homologue from another species; concentration not given here. The format is protein assay. An outline of the steps:
as §1

As to `OCCOc1ccccc1-c1nc2ccc[nH]c-2n1`, the inhibition at Phosphodiesterase 4 [1] came to 14%; against Phosphodiesterase 3 [2], 2%.

On to `CCCCCOc1ccccc1-c1nc2cc[nH]cc-2n1`, for which the figures for the inhibition against Phosphodiesterase 4 [1] and on Phosphodiesterase 3 [2] were 50% and 20%, respectively.

`O=C1CCC(c2ccc(-n3ccnc3)cc2)=NN1` had an ED50 on Phosphodiesterase 3 [3] of 0.05 mg/kg.

With `COc1cc([S+](C)[O-])ccc1-c1nc2cnccc2[nH]1` (stereo not given) [ISOMAZOLE], the Ratio on Phosphodiesterase 3 [4] came to 1.4. The IC50 against Phosphodiesterase 3 [5] was 42 µM. Moreover, the median effective dose (ED50) on Phosphodiesterase 3 [3] worked out at 0.03 mg/kg. Moreover, the inhibition was 2% against Phosphodiesterase 4 [6] and 23% against Phosphodiesterase 3 [7].

For the molecule `Cc1[nH]c(=O)c(C#N)cc1-c1ccncc1`, the ED50 on Phosphodiesterase 3 [3] was 0.037 mg/kg.

Molecule `c1c[nH]c2nc(-c3ccccc3OC3CCCC3)nc-2c1` yielded an inhibition on Phosphodiesterase 3 [2] of 12%. At Phosphodiesterase 4 [8], this molecule registered an IC50 of 19 µM.

As to `CCCOc1ccccc1-c1cn2cccnc2n1`, the inhibition came to 16% at Phosphodiesterase 4 [1] and 2% at Phosphodiesterase 3 [2].

Consider `COc1cc([S+](C)[O-])ccc1-c1nc2cccnc2[nH]1` (stereo not given), for which, at Phosphodiesterase 3 [3], the ED50 worked out at 0.3 mg/kg. Besides, the inhibition on Phosphodiesterase 3 [7] amounted to 2%.

For the molecule `CCOc1ccccc1-c1nc2ccc[nH]c-2n1`, the inhibition against Phosphodiesterase 4 [1] came to 23%; at Phosphodiesterase 3 [2], 15%.

For `Oc1ccccc1-c1nc2ccc[nH]c-2n1`, the inhibition against Phosphodiesterase 4 [1] was determined as 0%; against Phosphodiesterase 3 [2], 15%.

As for `CCCSc1ccccc1-c1nc2ccc[nH]c-2n1`, the inhibition against Phosphodiesterase 4 [1] is 21%; on Phosphodiesterase 3 [2], 0%.

In the case of `OCCCOc1ccccc1-c1nc2ccc[nH]c-2n1`, the inhibition stood at 30% against Phosphodiesterase 4 [1] and 0% at Phosphodiesterase 3 [2].

`CC(C)COc1ccccc1-c1nc2ccc[nH]c-2n1`: the IC50 against Phosphodiesterase 4 [8] amounted to 3 µM.

Turning to `CC(=O)Oc1ccccc1-c1nc2ccc[nH]c-2n1`, the inhibition was 0% at Phosphodiesterase 4 [1] and 2% against Phosphodiesterase 3 [2].

On to `CC(C)(C)Oc1ccccc1-c1nc2ccc[nH]c-2n1`, for which the inhibition amounted to 0% against Phosphodiesterase 4 [1], 0% against Phosphodiesterase 3 [2] and 29% in [9].

As for `CNCCCOc1ccccc1-c1nc2ccc[nH]c-2n1`, the inhibition was determined as 5% on Phosphodiesterase 4 [1], 0% against Phosphodiesterase 3 [2] and 12% in assay [9].

For `CCCOc1ccccc1-c1nc2ccc[nH]c-2n1`, the inhibition against Phosphodiesterase 3 [2] came out at 0%. The molecule also had an IC50 against Phosphodiesterase 4 [8] of 11 µM.

For `CN(C)CCCOc1ccccc1-c1nc2ccc[nH]c-2n1`, the inhibition came to 47% in assay [10], 7% against Phosphodiesterase 4 [1] and 8% against Phosphodiesterase 3 [2].

The molecule `c1ccc(COc2ccccc2-c2nc3ccc[nH]c-3n2)cc1` registered an inhibition on Phosphodiesterase 3 [2] of 0%. In addition, on Phosphodiesterase 4 [8], the concentration for half-maximal inhibition (IC50) amounted to 8 µM.

The molecule `CCCCCCOc1ccccc1-c1nc2ccc[nH]c-2n1` displayed an inhibition on Phosphodiesterase 3 [2] of 0%. The molecule also had an IC50 at Phosphodiesterase 4 [8] of 16 µM.

`CCCOc1ccccc1-c1nc2[nH]nnc2c(=O)[nH]1`: the figures for the inhibition against Phosphodiesterase 4 [1] and at Phosphodiesterase 3 [2] were 13% and 14%, respectively.

The molecule `CCCCOc1ccccc1-c1nc2ccc[nH]c-2n1` displayed an inhibition against Phosphodiesterase 3 [2] of 0%. This molecule came in with a concentration for half-maximal inhibition (IC50) against Phosphodiesterase 4 [8] of 6 µM.

Regarding `ClCCCOc1ccccc1-c1nc2ccc[nH]c-2n1`, the inhibition against Phosphodiesterase 3 [2] is 7%. For the same molecule, the IC50 against Phosphodiesterase 4 [8] is 9 µM.

In the case of `CCCNc1ccccc1-c1nc2ccc[nH]c-2n1`, the inhibition on Phosphodiesterase 4 [1] came to 11%; against Phosphodiesterase 3 [2], 0%.

Take `O=[N+]([O-])c1ccccc1-c1nc2ccc[nH]c-2n1`: the inhibition is 4% against Phosphodiesterase 4 [1], 0% on Phosphodiesterase 3 [2] and 13% in assay [9].

As for `COc1ccccc1-c1nc2ccc[nH]c-2n1`, the inhibition against Phosphodiesterase 4 [11] amounted to 1%; at Phosphodiesterase 3 [2], 13%.

Consider `CCCCCOc1ccccc1-c1nc2ccc[nH]c-2n1`, for which, on Phosphodiesterase 3 [2], the inhibition was 0%. The half-inhibitory concentration (IC50) against Phosphodiesterase 4 [8] stood at 6 µM.

As to `CC1(C)C(=O)Nc2ccc(C3=NNC(=O)CC3)cc21` [INDOLIDAN], on Phosphodiesterase 3 [4], the Ratio stood at 0.01. This molecule had an IC50 on Phosphodiesterase 3 [5] of 0.08 µM. For the same molecule, the 50% effect level at Phosphodiesterase 3 [3] (ED50) was put at a dose of 0.007 mg/kg.

Regarding `COc1ccccc1-c1nc2cc[nH]cc-2n1`, the inhibition against Phosphodiesterase 4 [1] was found to be 20%; at Phosphodiesterase 3 [2], 6%.

`c1c[nH]c2nc(-c3ccccc3OCC3CC3)nc-2c1` yielded an inhibition against Phosphodiesterase 3 [2] of 15%. Also, on Phosphodiesterase 4 [8], the IC50 was determined as 37 µM.
